Test results: ChEMBL document CHEMBL1152541, “Staurosporine tethered peptide ligands that target cAMP-dependent protein kinase (PKA): optimization and selectivity profiling” (Bioorg Med Chem, 2009)
*1 amine or outer side, *2 acyl side, *3 side chain or, on linkers, in order; H or OH if unused. Where a SMILES comes first, the peptide text is derived from it. Bridges are numbered along the chain shown (N, C = ends). [ ]: non-standard residue; d: D form. The star is where a group is joined. Staurosporine = CO[C@@H]1[C@H](N(C)*)C[C@H]2O[C@]1(C)n1c3ccccc3c3c4c(c5c6ccccc6n2c5c31)C(=O)NC4; Suc = O=C(CCC(=O)[*:2])[*:1]; Dap = NC[C@H](N)C(=O)O; βAla = NCCC(=O)O

Key:
[1] = biological target: Receptor tyrosine-protein kinase erbB-4 (Homo sapiens) (UniProt Q15303); assay: Binding affinity to human ERBB4 at 500 nM by cell-based competition binding assay relative to control in presence of DTT
Sequence of Receptor tyrosine-protein kinase erbB-4 (Homo sapiens) (Q15303 whole entry): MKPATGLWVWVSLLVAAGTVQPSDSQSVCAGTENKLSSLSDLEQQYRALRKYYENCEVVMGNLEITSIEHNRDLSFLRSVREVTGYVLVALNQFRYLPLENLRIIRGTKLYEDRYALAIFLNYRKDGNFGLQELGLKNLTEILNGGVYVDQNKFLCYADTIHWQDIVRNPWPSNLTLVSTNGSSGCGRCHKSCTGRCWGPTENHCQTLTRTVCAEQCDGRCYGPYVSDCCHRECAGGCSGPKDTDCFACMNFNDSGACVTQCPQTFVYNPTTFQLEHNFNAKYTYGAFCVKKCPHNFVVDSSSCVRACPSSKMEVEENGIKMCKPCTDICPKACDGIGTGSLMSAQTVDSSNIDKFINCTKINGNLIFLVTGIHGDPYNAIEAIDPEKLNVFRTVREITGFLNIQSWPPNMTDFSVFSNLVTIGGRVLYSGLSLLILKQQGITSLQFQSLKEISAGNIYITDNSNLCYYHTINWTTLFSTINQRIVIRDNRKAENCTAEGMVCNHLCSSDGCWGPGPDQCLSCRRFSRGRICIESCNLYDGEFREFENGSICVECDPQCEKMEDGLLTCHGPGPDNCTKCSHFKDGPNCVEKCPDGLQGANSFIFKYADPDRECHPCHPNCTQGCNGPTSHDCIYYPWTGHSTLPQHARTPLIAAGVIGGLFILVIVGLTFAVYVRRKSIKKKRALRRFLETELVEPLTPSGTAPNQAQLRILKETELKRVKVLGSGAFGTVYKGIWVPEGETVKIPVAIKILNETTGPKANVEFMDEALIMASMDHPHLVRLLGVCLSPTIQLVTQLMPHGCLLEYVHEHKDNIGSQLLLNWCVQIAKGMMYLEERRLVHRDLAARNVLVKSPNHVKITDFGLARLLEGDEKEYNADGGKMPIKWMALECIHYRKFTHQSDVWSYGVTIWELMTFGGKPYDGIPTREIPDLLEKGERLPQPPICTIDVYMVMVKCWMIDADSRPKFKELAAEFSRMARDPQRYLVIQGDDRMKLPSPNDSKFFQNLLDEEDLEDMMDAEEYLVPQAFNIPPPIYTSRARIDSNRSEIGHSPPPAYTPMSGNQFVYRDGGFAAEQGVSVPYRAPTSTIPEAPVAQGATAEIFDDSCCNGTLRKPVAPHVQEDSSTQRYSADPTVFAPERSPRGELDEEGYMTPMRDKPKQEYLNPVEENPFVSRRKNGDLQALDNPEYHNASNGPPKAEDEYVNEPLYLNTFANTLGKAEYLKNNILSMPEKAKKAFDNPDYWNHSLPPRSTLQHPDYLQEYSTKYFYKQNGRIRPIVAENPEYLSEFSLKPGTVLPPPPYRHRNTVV
Procedure, shortened: (§1)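 Commercial (Ambit) competitive kinase-binding panel of 90 kinases measured the binding profile. Run under reducing conditions of 7.5 mM DTT. Binding is expressed relative to control.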

[2] = biological target: Serine/threonine-protein kinase pim-2 (Homo sapiens) (UniProt Q9P1W9); assay: Binding affinity to human PIM2 at 500 nM by cell-based competition binding assay relative to control in presence of DTT
[3] = biological target: Proto-oncogene tyrosine-protein kinase Src (Homo sapiens) (UniProt P12931); assay: Binding affinity to human SRC at 500 nM by cell-based competition binding assay relative to control in presence of DTT
[4] = biological target: ALK tyrosine kinase receptor (Homo sapiens) (UniProt Q9UM73); assay: Binding affinity to human ALK at 500 nM by cell-based competition binding assay relative to control in presence of DTT
Procedure, shortened: (§2)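 Kinase binding profiling ran on a commercial (Ambit) competitive binding screen against a panel of 90 kinases. The screen used reducing conditions with 7.5 mM DTT. To withstand the DTT, the bivalent ligand was tested as its amide isostere, with the disulfide replaced. A staurosporine derivative carrying a 3 β-alanine linker was run as the reference compound.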

[5] = Ratio of compound to staurosporine binding affinity to PKA in presence of DTT
[6] = biological target: T1, Serine/threonine-protein kinase Chk1 (Homo sapiens) (UniProt O14757); assay: Ratio of compound to staurosporine binding affinity to CHK1 in presence of DTT
T1 sequence (whole entry): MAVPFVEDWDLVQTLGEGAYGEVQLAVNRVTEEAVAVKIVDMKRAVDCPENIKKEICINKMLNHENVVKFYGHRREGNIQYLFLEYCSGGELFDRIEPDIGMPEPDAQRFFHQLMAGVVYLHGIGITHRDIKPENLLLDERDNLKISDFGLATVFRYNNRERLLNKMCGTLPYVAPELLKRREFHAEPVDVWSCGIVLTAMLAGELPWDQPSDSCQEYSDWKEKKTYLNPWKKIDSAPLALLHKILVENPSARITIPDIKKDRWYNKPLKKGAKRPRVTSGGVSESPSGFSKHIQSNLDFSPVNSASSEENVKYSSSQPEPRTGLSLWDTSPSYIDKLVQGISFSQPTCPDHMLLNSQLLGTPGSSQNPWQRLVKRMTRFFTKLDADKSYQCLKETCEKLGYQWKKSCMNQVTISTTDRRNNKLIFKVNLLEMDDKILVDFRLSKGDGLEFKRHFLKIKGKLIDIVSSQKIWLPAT

[7] = biological target: Platelet-derived growth factor receptor beta (Homo sapiens) (UniProt P09619); assay: Binding affinity to human PDGFRbeta at 500 nM by cell-based competition binding assay relative to control in presence of DTT
[8] = biological target: Insulin-like growth factor 1 receptor (Homo sapiens) (UniProt P08069); assay: Binding affinity to human IGF1R at 500 nM by cell-based competition binding assay relative to control in presence of DTT
Sequence of Insulin-like growth factor 1 receptor (Homo sapiens) (P08069 31-736 limits assumed): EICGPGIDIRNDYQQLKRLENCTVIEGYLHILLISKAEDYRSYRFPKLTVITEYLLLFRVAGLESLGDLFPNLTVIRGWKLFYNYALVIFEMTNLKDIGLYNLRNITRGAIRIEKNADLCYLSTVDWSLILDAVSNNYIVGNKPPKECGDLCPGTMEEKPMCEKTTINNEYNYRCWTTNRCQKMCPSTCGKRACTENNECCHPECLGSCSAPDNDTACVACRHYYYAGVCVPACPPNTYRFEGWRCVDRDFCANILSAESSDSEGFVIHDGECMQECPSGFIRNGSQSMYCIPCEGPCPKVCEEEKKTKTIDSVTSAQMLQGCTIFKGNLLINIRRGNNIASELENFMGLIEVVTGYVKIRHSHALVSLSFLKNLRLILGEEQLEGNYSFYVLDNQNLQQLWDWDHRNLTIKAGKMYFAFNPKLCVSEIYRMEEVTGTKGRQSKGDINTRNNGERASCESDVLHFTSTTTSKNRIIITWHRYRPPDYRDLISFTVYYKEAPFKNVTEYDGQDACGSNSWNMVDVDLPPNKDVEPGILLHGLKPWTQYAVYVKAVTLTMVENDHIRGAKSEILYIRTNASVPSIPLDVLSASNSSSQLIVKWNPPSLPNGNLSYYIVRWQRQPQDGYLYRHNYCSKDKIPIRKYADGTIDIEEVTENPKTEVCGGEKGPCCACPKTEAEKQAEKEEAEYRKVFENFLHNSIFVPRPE
Sequence of Insulin-like growth factor 1 receptor (Homo sapiens) (P08069 741-1367 limits assumed): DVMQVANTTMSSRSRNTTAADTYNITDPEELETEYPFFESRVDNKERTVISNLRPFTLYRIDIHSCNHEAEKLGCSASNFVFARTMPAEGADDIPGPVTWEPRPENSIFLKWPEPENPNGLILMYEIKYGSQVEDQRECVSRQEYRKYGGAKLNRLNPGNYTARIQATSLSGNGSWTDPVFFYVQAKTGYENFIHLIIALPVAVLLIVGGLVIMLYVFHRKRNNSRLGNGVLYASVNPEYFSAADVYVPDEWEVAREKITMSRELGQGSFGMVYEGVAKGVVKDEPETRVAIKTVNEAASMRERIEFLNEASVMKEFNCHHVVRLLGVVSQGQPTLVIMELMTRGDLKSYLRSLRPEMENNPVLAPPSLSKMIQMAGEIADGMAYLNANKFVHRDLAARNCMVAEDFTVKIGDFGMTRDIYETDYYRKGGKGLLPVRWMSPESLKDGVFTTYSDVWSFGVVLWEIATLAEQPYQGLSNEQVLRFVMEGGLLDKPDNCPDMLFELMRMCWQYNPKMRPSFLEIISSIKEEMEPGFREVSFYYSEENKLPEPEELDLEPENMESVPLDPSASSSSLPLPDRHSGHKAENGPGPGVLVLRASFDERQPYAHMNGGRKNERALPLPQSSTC
Procedure, shortened: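 Competition binding screen (Ambit) across a panel of 90 kinases, scoring test ligand displacement of each kinase's binding relative to control. The screen ran under reducing conditions with 7.5 mM DTT.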

[9] = biological target: MAP kinase-interacting serine/threonine-protein kinase 2 (Homo sapiens) (UniProt Q9HBH9); assay: Binding affinity to human MKNK2 at 500 nM by cell-based competition binding assay relative to control in presence of DTT
Sequence of MAP kinase-interacting serine/threonine-protein kinase 2 (Homo sapiens) (Q9HBH9 whole entry, looked up): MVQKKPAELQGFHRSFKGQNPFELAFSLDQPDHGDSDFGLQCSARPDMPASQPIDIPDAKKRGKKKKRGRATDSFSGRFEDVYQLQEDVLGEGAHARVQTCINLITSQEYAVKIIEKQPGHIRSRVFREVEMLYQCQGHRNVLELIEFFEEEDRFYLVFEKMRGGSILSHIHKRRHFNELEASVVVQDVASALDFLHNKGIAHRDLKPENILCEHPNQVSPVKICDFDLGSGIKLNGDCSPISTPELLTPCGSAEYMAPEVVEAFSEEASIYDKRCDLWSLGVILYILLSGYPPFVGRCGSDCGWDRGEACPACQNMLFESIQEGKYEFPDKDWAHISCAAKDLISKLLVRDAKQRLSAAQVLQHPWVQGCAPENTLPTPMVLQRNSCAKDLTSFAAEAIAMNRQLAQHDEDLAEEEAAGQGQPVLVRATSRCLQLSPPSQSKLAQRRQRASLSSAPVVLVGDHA

[10] = biological target: T2, 3-phosphoinositide-dependent protein kinase 1 (Homo sapiens) (UniProt O15530); assay: Binding affinity to human PDPK1 at 200 nM by cell-based competition binding assay relative to control in presence of DTT
T2 sequence (whole entry): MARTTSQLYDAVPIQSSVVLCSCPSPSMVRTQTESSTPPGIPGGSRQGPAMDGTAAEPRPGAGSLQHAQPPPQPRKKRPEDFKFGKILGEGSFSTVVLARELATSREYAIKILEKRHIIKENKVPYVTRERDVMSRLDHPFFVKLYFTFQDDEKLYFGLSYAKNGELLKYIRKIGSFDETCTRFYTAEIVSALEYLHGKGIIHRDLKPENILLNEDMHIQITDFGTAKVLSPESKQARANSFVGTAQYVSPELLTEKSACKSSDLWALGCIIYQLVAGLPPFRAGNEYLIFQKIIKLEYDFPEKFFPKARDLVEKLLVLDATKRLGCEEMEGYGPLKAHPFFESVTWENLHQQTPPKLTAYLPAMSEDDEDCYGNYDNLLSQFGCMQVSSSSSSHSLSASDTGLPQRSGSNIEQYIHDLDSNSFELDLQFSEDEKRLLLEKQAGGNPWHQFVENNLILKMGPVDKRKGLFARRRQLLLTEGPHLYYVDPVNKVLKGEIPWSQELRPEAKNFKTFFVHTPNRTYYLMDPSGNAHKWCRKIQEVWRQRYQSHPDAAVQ

[11] = biological target: Phosphatidylinositol 4-phosphate 3-kinase C2 domain-containing subunit beta (Homo sapiens) (UniProt O00750); assay: Binding affinity to human PIK3C2beta at 200 nM by cell-based competition binding assay relative to control in presence of DTT
[12] = biological target: Cyclin-dependent kinase 19 (Homo sapiens) (UniProt Q9BWU1); assay: Binding affinity to human CDK11 at 200 nM by cell-based competition binding assay relative to control in presence of DTT; procedure, shortened: as §2
Sequence of Cyclin-dependent kinase 19 (Homo sapiens) (Q9BWU1 whole entry, the tested form may be a part, canonical isoform): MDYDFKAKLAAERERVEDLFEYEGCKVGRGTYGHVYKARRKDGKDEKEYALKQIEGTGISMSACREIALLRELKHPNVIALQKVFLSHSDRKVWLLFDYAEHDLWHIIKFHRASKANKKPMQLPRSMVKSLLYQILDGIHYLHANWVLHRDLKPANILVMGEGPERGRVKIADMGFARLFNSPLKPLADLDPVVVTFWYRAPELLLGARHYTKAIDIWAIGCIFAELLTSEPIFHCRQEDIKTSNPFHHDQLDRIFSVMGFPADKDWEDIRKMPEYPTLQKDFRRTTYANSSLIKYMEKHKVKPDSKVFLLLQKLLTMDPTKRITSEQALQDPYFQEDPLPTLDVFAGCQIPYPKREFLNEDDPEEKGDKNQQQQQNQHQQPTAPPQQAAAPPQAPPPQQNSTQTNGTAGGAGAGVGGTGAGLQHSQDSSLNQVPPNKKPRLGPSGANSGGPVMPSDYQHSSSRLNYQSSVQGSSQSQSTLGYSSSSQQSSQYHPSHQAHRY

[13] = biological target: Casein kinase I isoform delta (Homo sapiens) (UniProt P48730); assay: Binding affinity to human CSNK1D at 200 nM by cell-based competition binding assay relative to control in presence of DTT; procedure, shortened: as §1
[14] = biological target: Tyrosine-protein kinase receptor UFO (Homo sapiens) (UniProt P30530); assay: Binding affinity to human AXL at 50 nM by cell-based competition binding assay relative to control in presence of DTT; procedure, shortened: as §2
[15] = biological target: Cyclin-dependent kinase 19 (Homo sapiens) (UniProt Q9BWU1); assay: Binding affinity to human CDK11 at 50 nM by cell-based competition binding assay relative to control in presence of DTT; procedure, shortened: as §2
[16] = biological target: Non-receptor tyrosine-protein kinase TYK2 (Homo sapiens) (UniProt P29597); assay: Binding affinity to human TYK2 kinase domain 2 at 50 nM by cell-based competition binding assay relative to control in presence of DTT
Sequence of Non-receptor tyrosine-protein kinase TYK2 (Homo sapiens) (P29597 whole entry, the tested form may be a part): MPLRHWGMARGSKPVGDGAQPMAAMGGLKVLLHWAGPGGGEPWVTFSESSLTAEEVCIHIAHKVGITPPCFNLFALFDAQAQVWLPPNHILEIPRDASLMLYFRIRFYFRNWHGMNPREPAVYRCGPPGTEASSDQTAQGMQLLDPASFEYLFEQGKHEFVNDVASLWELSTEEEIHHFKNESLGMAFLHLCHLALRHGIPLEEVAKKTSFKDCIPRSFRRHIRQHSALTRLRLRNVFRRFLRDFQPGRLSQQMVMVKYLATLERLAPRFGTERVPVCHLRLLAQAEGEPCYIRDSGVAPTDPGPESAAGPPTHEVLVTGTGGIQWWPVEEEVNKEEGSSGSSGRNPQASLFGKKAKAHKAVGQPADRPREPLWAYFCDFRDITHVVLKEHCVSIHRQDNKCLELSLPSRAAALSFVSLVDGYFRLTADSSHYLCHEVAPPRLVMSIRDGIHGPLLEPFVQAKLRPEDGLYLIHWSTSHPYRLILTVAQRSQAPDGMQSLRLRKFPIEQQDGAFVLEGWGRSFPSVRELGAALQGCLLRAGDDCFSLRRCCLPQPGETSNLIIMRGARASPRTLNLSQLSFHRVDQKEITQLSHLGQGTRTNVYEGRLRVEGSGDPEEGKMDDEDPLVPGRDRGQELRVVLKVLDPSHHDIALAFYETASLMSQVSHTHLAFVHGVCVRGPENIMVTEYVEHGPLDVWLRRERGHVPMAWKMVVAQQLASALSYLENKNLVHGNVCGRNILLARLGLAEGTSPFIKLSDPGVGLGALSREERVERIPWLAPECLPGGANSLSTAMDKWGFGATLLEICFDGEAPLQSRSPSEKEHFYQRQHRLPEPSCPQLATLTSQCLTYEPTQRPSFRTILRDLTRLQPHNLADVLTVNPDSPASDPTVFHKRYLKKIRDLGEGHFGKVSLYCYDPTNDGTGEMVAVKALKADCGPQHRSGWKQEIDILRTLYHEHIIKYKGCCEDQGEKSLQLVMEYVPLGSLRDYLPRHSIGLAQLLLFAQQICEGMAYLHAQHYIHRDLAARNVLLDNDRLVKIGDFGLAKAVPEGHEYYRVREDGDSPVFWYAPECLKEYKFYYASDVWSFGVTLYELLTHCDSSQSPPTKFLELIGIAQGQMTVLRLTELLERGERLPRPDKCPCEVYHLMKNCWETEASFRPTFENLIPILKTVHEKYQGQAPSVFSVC

## CO[C@@H]1[C@H](N(C)C(=O)CCC(=O)NCCC(=O)NCCC(=O)NCCC(N)=O)C[C@H]2O[C@]1(C)n1c3ccccc3c3c4c(c5c6ccccc6n2c5c31)C(=O)NC4
[1]
  Activity: 70%
[2]
  Activity: 100%
[3]
  Activity: 72%
[4]
  Activity: 5.2%
[5]
  Selectivity ratio: 14
[6]
  Selectivity ratio: 84
[7]
  Activity: 0.05%
[8]
  Activity: 82%
[9]
  Activity: 39%

## CO[C@@H]1[C@H](N(C)C(=O)CCC(=O)NCCC(=O)NCCC(=O)NCCC(=O)NCCC(=O)NCCC(=O)NCCC(=O)NCCC(=O)N[C@H]2CSSC[C@@H](C(=O)NCC(N)=O)NC(=O)CNC(=O)[C@H](Cc3ccccc3)NC(=O)[C@H](C(C)C)NC(=O)[C@H](CCCNC(=N)N)NC(=O)[C@H](Cc3ccccc3)NC(=O)[C@H](C(C)C)NC2=O)C[C@H]2O[C@]1(C)n1c3ccccc3c3c4c(c5c6ccccc6n2c5c31)C(=O)NC4 ({Staurosporine-Suc-βAla-βAla-βAla-βAla-βAla-βAla-βAla}-CVFRVFGCG-NH2; disulfide 1-8)
[10]
  Activity: 16%
[11]
  Activity: 100%
[12]
  Activity: 87%
[13]
  Activity: 100%

## CO[C@@H]1[C@H](N(C)C(=O)CCC(=O)NCCC(=O)NCCC(=O)NCCC(=O)NCCC(=O)NCCC(=O)NCCC(=O)NCCC(=O)N[C@H]2CNC(=O)C[C@@H](C(N)=O)NC(=O)CNC(=O)[C@H](Cc3ccccc3)NC(=O)[C@H](C(C)C)NC(=O)[C@H](CCCNC(=N)N)NC(=O)[C@H](Cc3ccccc3)NC(=O)[C@H](C(C)C)NC2=O)C[C@H]2O[C@]1(C)n1c3ccccc3c3c4c(c5c6ccccc6n2c5c31)C(=O)NC4 ({Staurosporine-Suc-βAla-βAla-βAla-βAla-βAla-βAla-βAla}-[Dap]VFRVFGD-NH2; lactam 1-8)
[14]
  Activity: 81%
[15]
  Activity: 100%
[16]
  Activity: 100%
